Data on four compounds can be found in ChEMBL document CHEMBL4706726, “Glucosamine and Its Analogues as Modulators of Amyloid-β Toxicity” (ACS Med Chem Lett, 2021).

In data set [1] the target is Amyloid-beta precursor protein (Homo sapiens) (UniProt P05067). Put plainly: Modulation of human amyloid beta (1 to 42) supramolecular organization assessed as reduction in antiparallel beta-sheets characteristic of cytotoxic Abeta42 aggregates at 1 mM measured for 5 days by CD spectrometry. The note with it: filed as modulator, time 5.0 day. An outline of the steps:
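Aβ42 secondary structure followed by circular dichroism over 1 and 5 days, with 1 mM of each monosaccharide present. Loss of antiparallel β-sheet was scored against 25 μM Aβ42 control. Error bars SD.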

For data set [2] the target is unchanged. In words: Modulation of human amyloid beta (1 to 42) supramolecular organization assessed as prevalence of Abeta42 fibrils with parallel beta-sheets at 1 mM incubated for 5 days by ATR-FITR analysis. The note with it: time 5.0 day.
Data set [3] shares this target. Put plainly: Modulation of amyloid beta (1 to 42) supramolecular organization in human SH-SY5Y cells assessed as reduction in inflammation by measuring decrease in Abeta-42-induced ANXA1 expression at 1 mM incubated for 1 hr by immunoblot analysis. It is filed as cell-based. To be noted: filed as modulator. The essentials:
(§1)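 SH-SY5Y cells in medium with 10% FBS, no added insulin, cultured 1 h with Aβ42 (25 μM) with or without monosaccharide (1 mM); protein expression read by immunoblot.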
(In western blotting, separated proteins are transferred to a membrane and probed.)

Data set [4] has the same target. Put plainly: Modulation of amyloid beta (1 to 42) supramolecular organization in human SH-SY5Y cells assessed as inhibition of Abeta42-induced disruption of cell membrane by measuring reduction in Ca2+ influx at 1 mM incubated for 24 hrs by […] dye based scanning confocal fluorescence microscopy relative to control. To be noted: filed as modulator. An outline of the steps:
(§2)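 SH-SY5Y cells cultured 24 h with Aβ42 (25 μM) plus each monosaccharide (1 mM). Intracellular free Ca2+ imaged by fluorescence using Fluo3-AM […] as Ca2+ probes. Controls were cells cultured without Aβ42 and monosaccharide.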

Data set [5] has the same target. Put plainly: Modulation of amyloid beta (1 to 42) supramolecular organization in human SH-SY5Y cells assessed as inhibition of Abeta42-induced disruption of cell membrane by measuring reduction in Ca2+ influx at 1 mM incubated for 24 hrs by Fluo-3AM dye based scanning confocal fluorescence microscopy relative to control. To be noted: filed as modulator. An outline of the steps: as §2

The target is the same in data set [6]. In words: Modulation of amyloid beta (1 to 42) supramolecular organization in human SH-SY5Y cells assessed as reduction in insulin resistance by measuring increase in AKT1 phosphorylation phosphorylation at Ser473 residue at 1 mM incubated for 1 hr by immunoblot analysis. The data set is classed as cell-based. To be noted: filed as modulator. The essentials: as §1

Data set [7] shares this target. Put plainly: Modulation of human amyloid beta (1 to 42) supramolecular assembly assessed as elongation of amyloidbeta42 fibrils at 50 mM measured for 10 days by ThT dye based fluorescence spectrophotometry. The note with it: time 10.0 day. An outline of the steps:
(§3)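 Aβ42 aggregation kinetics followed for 10 days by thioflavin-T fluorescence, which reports parallel β-sheets. Each monosaccharide tested at several concentrations from 250 μM up to 50 mM.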

The target is the same in data set [8]. In words: Modulation of human amyloid beta (1 to 42) supramolecular assembly assessed as elongation of amyloid beta42 fibrils at <50 mM measured for 10 days by ThT dye based fluorescence spectrophotometry. The note with it: filed as modulator, dose mM <50, time 10.0 day. An outline of the steps: as §3
Data set [9] shares this target. In words: Modulation of human amyloid beta (1 to 42) supramolecular organization assessed as reduction in 6E10 epitope binding site structure at 1 mM measured for 1 to 5 days by Western blot analysis. The note with it: filed as modulator, time 1-5 day. An outline of the steps: (§4)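 Aβ42 (25 μM) incubated with monosaccharide (1 mM) for 1 or 5 days; assemblies detected by Western blot with antibody 6E10 and quantified by relative densitometry against Aβ42 alone; error bars SD.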

Data set [10] relates to SH-SY5Y. Put plainly: Neuroprotective activity against Abeta-42-induced cytotoxicity in human SH-SY5Y cells assessed as increase in cell viability at 1 mM measured upto 5 days by alamar blue assay. The data set is classed as functional, cell-based. The note with it: time day <=5. An outline of the steps:
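SH-SY5Y cells incubated with Aβ42 plus each monosaccharide (1 mM) for 5 h, 24 h and 5 days. Cell viability measured at each time.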
Background: Resazurin is reduced to fluorescent resorufin, in cell work by metabolically active cells.

In data set [11] the target is Amyloid-beta precursor protein (Homo sapiens) (UniProt P05067). Put plainly: Modulation of human amyloid beta (1 to 42) supramolecular organization at 0.4 mM by dynamic light scattering based analysis. The note with it: filed as modulator.
Data set [12] has the same target. In words: Modulation of amyloid beta (1 to 42) supramolecular organization in human SH-SY5Y cells assessed as reduction in insulin resistance by measuring reduction in Abeta-42-induced IRS1 phosphorylation at Ser612 residue at 1 mM incubated for 1 hr by immunoblot analysis. To be noted: filed as modulator. The data set is classed as cell-based. The essentials:
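SH-SY5Y cells cultured 1 h in medium with 10% FBS and no added insulin, with or without Aβ42 (25 μM) and each monosaccharide. IRS1 phosphorylation at S612 quantified by expression analysis. Parallel runs supplemented with 5 nM insulin.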

For data set [13] the target is unchanged. In words: Modulation of amyloid beta (1 to 42) supramolecular organization in human SH-SY5Y cells assessed as reduction in inflammation by measuring decrease in Abeta-42-induced ANXA1 expression at 1 mM incubated for 1 hr in presence of insulin by immunoblot analysis. The data set is classed as cell-based. To be noted: filed as modulator. An outline of the steps: (§5)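 SH-SY5Y cells in medium with 10% FBS plus 5 nM insulin, cultured 1 h with Aβ42 (25 μM) with or without monosaccharide (1 mM); protein expression read by immunoblot.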

Data set [14] has as its system SH-SY5Y. Put plainly: Cytotoxicity against human SH-SY5Y cells assessed as reduction in cell viability at 1 mM measured after 1 day by alamar blue assay. The data set is classed as cell-based. The note with it: 24 h, 1000 µM. An outline of the steps:
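SH-SY5Y neuroblastoma cells exposed to each monosaccharide (1 mM) under cell culture conditions without Aβ42. Viability screened for cytotoxicity.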

The target in data set [15] is Amyloid-beta precursor protein (Homo sapiens) (UniProt P05067). In words: Modulation of amyloid beta (1 to 42) supramolecular organization in human SH-SY5Y cells assessed as reduction in insulin resistance by measuring reduction in Abeta-42-induced IRS1 phosphorylation at Ser612 residue at 1 mM incubated for 1 hr in presence of insulin by immunoblot analysis. The note with it: filed as modulator. The data set is classed as cell-based. The essentials:
as §5

Data set [16] shares this target. In words: Modulation of amyloid beta (1 to 42) supramolecular organization in human SH-SY5Y cells assessed as reduction in AChE activity at 1 mM incubated for 1 day. It is filed as cell-based. To be noted: filed as modulator. The essentials: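 SH-SY5Y neuroblastoma cells exposed to Aβ42 with monosaccharide (1 mM); cellular AChE activity read after 1 day of incubation.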

For data set [17] the target is unchanged. Put plainly: Modulation of human amyloid beta (1 to 42) supramolecular organization assessed as reduction in amount of cytotoxic Abeta42 oligomers at 1 mM measured for 1 to 5 days by Western blot analysis. The note with it: filed as modulator, time 1-5 day. The essentials: as §4

Usually inhibition stands for the drop in the measured response relative to a control, in per cent.

Active and inactive are the calls of the source. The calls are words filed in the database; no cut-off is given here.

Sequence of Amyloid-beta precursor protein (Homo sapiens) (P05067 whole entry): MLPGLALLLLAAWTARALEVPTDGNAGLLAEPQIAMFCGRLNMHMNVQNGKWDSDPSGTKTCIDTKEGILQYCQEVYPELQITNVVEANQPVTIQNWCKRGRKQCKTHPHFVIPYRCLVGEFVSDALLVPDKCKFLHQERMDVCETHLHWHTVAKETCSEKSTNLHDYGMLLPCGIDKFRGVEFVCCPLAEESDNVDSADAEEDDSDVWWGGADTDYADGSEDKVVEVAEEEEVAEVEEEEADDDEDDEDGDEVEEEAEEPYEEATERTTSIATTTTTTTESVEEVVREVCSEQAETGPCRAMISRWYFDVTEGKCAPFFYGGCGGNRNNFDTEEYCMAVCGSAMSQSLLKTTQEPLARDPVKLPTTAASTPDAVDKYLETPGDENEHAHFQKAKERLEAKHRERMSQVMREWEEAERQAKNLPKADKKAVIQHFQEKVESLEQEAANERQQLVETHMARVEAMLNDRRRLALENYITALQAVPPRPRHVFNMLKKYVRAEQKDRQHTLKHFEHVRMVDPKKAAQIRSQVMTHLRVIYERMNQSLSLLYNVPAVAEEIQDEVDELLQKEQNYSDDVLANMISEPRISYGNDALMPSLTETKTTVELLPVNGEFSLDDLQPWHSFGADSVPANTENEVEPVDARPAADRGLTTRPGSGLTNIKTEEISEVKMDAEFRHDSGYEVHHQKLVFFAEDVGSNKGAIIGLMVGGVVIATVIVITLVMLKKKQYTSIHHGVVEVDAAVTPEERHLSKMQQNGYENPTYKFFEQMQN

As for `N[C@@H]1[C@@H](O)[C@H](O)[C@@H](COP(=O)(O)O)O[C@H]1O`, the result in [1], in data set [2] (filed as modulator), in data set [3], in data set [6], in data set [8] and in data set [9] was Active. For the same compound, the outcome (with SH-SY5Y [10]; in data set [11]; in data set [12]; in [13]; in data set [15]) was Active. The inhibition result in [4] and in data set [5] was “Active” throughout. The outcome in data set [7] was inactive. Moreover, in the data set on SH-SY5Y [14], the Activity entry is reported as “Non-Toxic”.
With `N[C@@H]1[C@@H](O)[C@H](O)[C@@H](CO)O[C@H]1O`, the result (in [1]; in data set [8]; in the data set with SH-SY5Y [10]; in [11]) was Active. Besides, the outcome in data set [2] and in data set [7] was inactive. The Activity result in the data set with SH-SY5Y [14] is “Non-Toxic”.
Turning to `N[C@@H]1[C@@H](O)[C@H](O)[C@@H](COS(=O)(=O)O)O[C@H]1O`, the outcome in data set [1], in data set [2] (filed as modulator), in data set [3], in data set [16], in [17] and in data set [6] was Active. For the same compound, the result (in [8]; in data set [9]; in the data set on SH-SY5Y [10]; in data set [11]; in data set [12]; in data set [13]) was Active. Further, in data set [15], the outcome was Active. In addition, the values for the inhibition in data set [4] and in data set [5] were 60% and 41%, respectively. In addition, the outcome in data set [7] was inactive. For the same compound, the Activity result in the data set on SH-SY5Y [14] is recorded as “Non-Toxic”.
As to `CC(=O)N[C@H]1C(O)O[C@H](CO)[C@@H](O)[C@@H]1O` (some centres not stated), the outcome (in data set [1]; in data set [8]; with SH-SY5Y [10]; in data set [11]; in data set [12]) was Active. Also, the outcome in data set [2] and in data set [7] was inactive. Further, in the data set on SH-SY5Y [14], the Activity result was “Non-Toxic”.
